# NF-kB expr up: NF-kB expression increase, human neuronal cells; AID 1239; actives 1.6% (n = 190,000); NF-kB reporter expression; stronger effect = higher value; fold change at 12.5 µM; in the data active = fold change above about 3.3
# STAT3 inh: inhibitors of IL-6 induced STAT3 signaling; U3A cells, IL-6 STAT3-luciferase reporter, luminescence; host cell line lacks STAT1; inhibition, % at 5.5 µM; actives 0.89% (n = 190,000); AID 862;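 active = inhibition above the mean inhibition across all screened compounds plus 3 SD, cut at about 44% in these data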;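 also: 0% = DMSO only wells and 100% = 100 µM nifuroxazide control wells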
# STAT1 act: increases IFN-gamma driven STAT1 reporter signal. NIH 3T3 STAT1-luciferase reporter, luminescence; 100% = IFN-gamma alone, no compound. actives 2.6% (n = 200,000). activation (% of control), % at 5.5 µM. AID 932;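 active = activation above the screen-wide mean activation plus 3 SD, cut at about 130% in these data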;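 also: raw ratio to IFN-gamma control signal so 100% means no change and 0% no light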
# STAT1 blocker: reduces IFN-gamma driven STAT1 reporter signal; NIH 3T3 STAT1-luciferase reporter, luminescence; inhibition, % at 5.5 µM; actives 0.35% (n = 200,000);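 active = inhibition above a set limit, the mean inhibition across all tested compounds plus 3 SD, cut at about 34% in these data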;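 also: 0% = IFN-gamma with DMSO and 100% = IFN-gamma with 300 µM nifuroxazide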
# STAT3 act: STAT3 signaling activation | U3A cells, IL-6 STAT3-luciferase reporter, luminescence; 100% = signal with IL-6 EC80 alone | actives 0.91% (n = 190,000) | AID 871 | activation (% of control), % at 5.6 µM;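 active = activation above the screen-wide mean of compound activation plus 3 SD, cut at about 130% in these data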;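 also: 0% = background luminescence of wells with medium and substrate only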
#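 Material: STAT3-luciferase reporter U3A cells. Controls: IL-6-treated wells, 100% activation. Read-out: % activation versus median of IL-6-stimulated wells. Probe or stimulus: IL-6 stimulus at 33 ng/mL final. Timing: compound 1 h, then IL-6 6 h at 37 °C. Signal: reporter luminescence signal.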
# APP 5'UTR act: APP 5'UTR luciferase reporter activation; activation, % at 2 µM; SH-SY5Y APP 5'UTR luciferase reporter, luminescence; zero percent = DMSO vehicle wells; actives 1% (n = 190,000);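 active = activation above a set limit, based on mean plus 3 SD of controls, cut at about 140% in these data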
# * hit, by the source's call. A selection: hits, their analogues and other compounds. The true share with any hit is near 4.9%.
SMILES,NF-kB expr up,STAT3 inh,STAT1 act,STAT1 blocker,STAT3 act,APP 5'UTR act
Cc1ccc(OC(=O)COc2ccccc2)c(-n2nc3ccccc3n2)c1,4.8*,-5,114,-15,107,60
Cc1cc(C)c(C#N)c(SCc2nnc(-c3ccccc3[N+](=O)[O-])o2)n1,3.2,-3,140*,-43,107,213*
Cc1ccc(CNC(=O)CSc2ccsc2[N+](=O)[O-])cc1,1.6,-15,134*,-37,115,52
O=C(CNc1ccccc1OC(F)F)N1CCc2ccccc21,3.2,2,143*,-49,101,92
O=[N+]([O-])c1ccc(Cl)c(/C=N/n2c(-c3cccnc3)n[nH]c2=S)c1,1.3,-1,96,4,100,-8
CCc1cccc(CC)c1NC(=O)/C(C#N)=C/c1ccccc1C(F)(F)F,3.4*,-6,92,8,101,9
O=C(CSc1cccc[n+]1[O-])N1CCCCCC1,1.1,-4,104,-4,105,-1
O=C(Nc1ccc(-c2noc(COc3ccccc3Cl)n2)cc1)c1ccco1,1.9,18,132*,-34,87,76
C=CCc1ccc(OCCOCCN(C)C)c(OC)c1,1,-15,96,3,114,1
Nc1nnc(-c2ccccc2[N+](=O)[O-])o1,1,8,109,-12,96,14
COc1cccc(C(C(=O)NC2CCCC2)N(CC2CCCO2)C(=O)Cc2cccs2)c1 (configuration not stated),0.99,0,96,2,105,20
Fc1ccc(-c2nnc(NC3=NCCCCC3)o2)cc1,0.65,100*,38,68*,20,45
CCOCCCNC(=O)c1ccc(-n2c(=S)[nH]c3ccccc3c2=O)cc1,0.95,13,88,13,91,3
O=C(NCC1CCCO1)c1cc(-c2ccc(Cl)cc2Cl)on1 (configuration not stated),3.4*,35,126,-29,72,66
CCCCc1ccc(Nc2ncccc2C#N)cc1,2.4,2,138*,-42,104,105
Cc1nn(C2CCCO2)c(=O)nc1N (configuration not stated),1.3,10,105,-7,95,22
CCc1ccc(NC(=O)c2ccccc2SC)cc1,1.2,7,129*,-33,101,47
O=C1N(Cc2cccnc2)C[C@@H]2C[C@@H](c3cccc(OC4CCCC4)c3)N3CCC[C@@]123,1.1,0,107,-7,105,-15
c1ccc(-c2csc(-c3cccnc3)n2)cc1,2,8,132*,-37,95,13
CCc1ccccc1NC(=O)CSc1ccsc1[N+](=O)[O-],1,-3,103,-3,102,15
COCC(=O)n1nc(-c2ccc(C)cc2)nc1NCc1ccc(F)cc1,1.1,-2,118,-23,106,31
Clc1cccc(N2CCN(Cc3nnc(-c4ccccc4)o3)CC2)c1,1.1,6,96,3,97,7
COc1cc(-c2csc(N3CCOCC3)n2)cc(OC)c1OC,1.1,5,105,-6,103,1
Cc1cccc(NC(=O)Cc2noc3ccccc23)c1C,1.1,7,104,-5,96,27
CCOC(=O)c1sc(N(Cc2ccccc2)C(=O)COC(=O)c2ccccc2O)nc1C,1.1,18,106,-7,86,10
SMILES,NF-kB expr up,STAT3 inh,STAT1 act,STAT1 blocker,STAT3 act,APP 5'UTR act
CC(=O)c1cccc(Nc2nc(-c3cccc([N+](=O)[O-])c3)cs2)c1,1.5,7,131*,-46,102,1
Cc1ccc(-c2cc(C(=O)NCC3CCCO3)no2)cc1 (configuration not stated),3.2,17,114,-15,89,112
CC(=O)NCC(=O)OC(C(=O)c1ccccc1)c1ccc(Cl)cc1 (configuration not stated),1.5,-11,109,-9,108,-12
O=C(CSC(=S)N1CCSCC1)c1ccc(Cl)cc1,5.2*,19,129*,-31,90,151*
Cc1ccc(OCC(=O)Nc2ccc(F)cc2)c([N+](=O)[O-])n1,1.2,4,142*,-46,99,68
Cc1cc(NC(=O)/C=C/c2ccccc2Cl)no1,2,-9,135*,-40,110,83

# Screening data (PubChem BioAssay)
